Experimental data taken from ChEMBL document CHEMBL4819156, “Synthesis of novel 1H-Pyrazolo[3,4-b]pyridine derivatives as DYRK 1A/1B inhibitors” (Bioorg Med Chem Lett, 2021).
Active and inactive are the calls of the source. No cut-off for these calls is given here.

What was measured:
[1] = molecular target: Dual specificity tyrosine-phosphorylation-regulated kinase 1B (Homo sapiens, UniProt Q9Y463); assay: Inhibition of DYRK1B (unknown origin)
[2] = molecular target: Dual specificity tyrosine-phosphorylation-regulated kinase 1A (Homo sapiens, UniProt Q13627); assay: Inhibition of DYRK1A (unknown origin)
SW-620 [3] = assay: Anticancer activity against human SW-620 cells assessed decrease in viable cells at 5 uM measured after 10 days by calcein AM staining based 3D spheroid assay; assay type: functional, cell-based; conditions: time 10.0 day
Summary of the method: (§1)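 3D spheroids grown in poly-HEMA-coated U-bottom wells. Compound added at days 3, 5 and 7. Cells were stained with Hoechst33342 for nuclei, calcein AM for live cells and ethidium homodimer-1 for dead cells. Images were taken on day 10 at 50×.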

COLO 205 = assay: Cytotoxicity against human COLO205 cells assessed as reduction in cell viability; assay type: functional, cell-based
SW-620 [4] = assay: Anticancer activity against human SW-620 cells assessed dead cells at 5 uM measured after 10 days by Ethidium Homodimer-1 staining based 3D spheroid assay; assay type: functional, cell-based; conditions: time 10.0 day; summary of the method: as §1
HCT-116 [5] = assay: Cytotoxicity against human HCT116 cells assessed as reduction in cell viability; assay type: functional, cell-based
Colon cancer cell line = assay: Cytotoxicity against patient-derived human colon cancer organoids assessed as reduction of crypt size and disruption of intact organoid structure at 10 uM measured after 5 days by Celltiter-glo luminescent assay relative to control; assay type: functional, cell-based; conditions: time 5.0 day
LoVo = assay: Cytotoxicity against human LOVO cells assessed as reduction in cell viability; assay type: functional, cell-based
SW-620 [6] = assay: Anticancer activity against human SW-620 cells assessed decrease in nuclei size at 5 uM measured after 10 days by Hoechst33342 staining based 3D spheroid assay; assay type: functional, cell-based; conditions: time 10.0 day; summary of the method: as §1
SW480 [7] = assay: Anticancer activity against human SW480 cells assessed dead cells at 5 uM measured after 10 days by Ethidium Homodimer-1 staining based 3D spheroid assay; assay type: functional, cell-based; conditions: time 10.0 day; summary of the method: as §1
RKO = assay: Cytotoxicity against human RKO cells assessed as reduction in cell viability; assay type: functional, cell-based
SW-620 [8] = assay: Cytotoxicity against human SW-620 cells assessed as reduction in cell viability; assay type: functional, cell-based
DLD-1 [9] = assay: Induction of autophagic cell death in human DLD-1 cells assessed as multi-vesicle formation; assay type: functional, cell-based
SW480 [10] = assay: Anticancer activity against human SW480 cells assessed decrease in viable cells at 5 uM measured after 10 days by calcein AM staining based 3D spheroid assay; assay type: functional, cell-based; conditions: time 10.0 day; summary of the method: as §1
DLD-1 [11] = assay: Cytotoxicity against human DLD-1cells assessed as reduction in cell viability; assay type: functional, cell-based
SW480 [12] = assay: Anticancer activity against human SW480 cells assessed decrease in nuclei size at 5 uM measured after 10 days by Hoechst33342 staining based 3D spheroid assay; assay type: functional, cell-based; conditions: time 10.0 day; summary of the method: as §1
HT-29 = assay: Cytotoxicity against human HT29 cells assessed as reduction in cell viability; assay type: functional, cell-based
SW480 [13] = assay: Cytotoxicity against human SW480 cells assessed as reduction in cell viability; assay type: functional, cell-based
LS174T = assay: Cytotoxicity against human LS174T cells assessed as reduction in cell viability; assay type: functional, cell-based
HCT-116 [14] = assay: Induction of autophagic cell death in human HCT-116 cells assessed as multi-vesicle formation; assay type: functional, cell-based
HCT-15 = assay: Cytotoxicity against human HCT15 cells assessed as reduction in cell viability; assay type: functional, cell-based

Chain of Dual specificity tyrosine-phosphorylation-regulated kinase 1B (Q9Y463 whole entry): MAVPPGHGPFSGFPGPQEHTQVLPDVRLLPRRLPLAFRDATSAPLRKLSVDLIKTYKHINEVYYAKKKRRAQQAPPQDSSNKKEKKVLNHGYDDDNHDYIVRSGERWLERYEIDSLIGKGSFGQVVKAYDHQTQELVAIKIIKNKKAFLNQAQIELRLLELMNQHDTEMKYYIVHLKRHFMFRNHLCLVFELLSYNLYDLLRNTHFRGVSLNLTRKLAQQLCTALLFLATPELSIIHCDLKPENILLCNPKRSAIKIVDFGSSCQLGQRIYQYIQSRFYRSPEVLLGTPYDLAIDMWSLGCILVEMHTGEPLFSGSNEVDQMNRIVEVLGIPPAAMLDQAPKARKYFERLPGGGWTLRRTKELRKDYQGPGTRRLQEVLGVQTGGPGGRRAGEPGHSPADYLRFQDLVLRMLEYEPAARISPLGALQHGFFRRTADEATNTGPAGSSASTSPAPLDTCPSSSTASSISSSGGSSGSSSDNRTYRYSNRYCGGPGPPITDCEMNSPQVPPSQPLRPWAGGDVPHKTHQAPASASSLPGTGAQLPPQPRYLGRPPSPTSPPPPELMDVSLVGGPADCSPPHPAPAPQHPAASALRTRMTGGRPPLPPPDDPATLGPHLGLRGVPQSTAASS

Row | SMILES | IC50 [1] | IC50 [2] | also measured
1 | c1ccc(-c2cnc3[nH]nc(-c4ccccc4)c3c2)cc1 | > 5 µM | > 5 µM | 
2 | COc1ncc(-c2n[nH]c3ncc(-c4ccc(O)c(O)c4)cc23)cn1 | 0.015 µM |  | 
3 | COc1ccc(-c2n[nH]c3ncc(Nc4cc(C(F)(F)F)cc(C(F)(F)F)c4)cc23)cc1 | 1.27 µM | 3.55 µM | 
4 | COc1ccc(-c2n[nH]c3ncc(Br)cc23)cc1 | 0.054 µM |  | 
5 | Oc1ccc(-c2n[nH]c3ncc(Br)cc23)cc1 | 0.087 µM | 0.056 µM | 
6 | CC(=O)Nc1cccc(-c2n[nH]c3ncc(Br)cc23)c1 | 0.257 µM | 0.638 µM | 
7 | O=[N+]([O-])c1ccc(-c2n[nH]c3ncc(Br)cc23)cc1 | > 5 µM |  | 
8 | COc1cccc(-c2n[nH]c3ncc(Nc4ccccc4)cc23)c1 | 0.575 µM | 2.82 µM | 
9 | COc1ccc(-c2n[nH]c3ncc(-c4ccc(NC(C)=O)cc4)cc23)cc1 | 0.007 µM | 0.008 µM | 
10 | COc1ccc(-c2n[nH]c3ncc(Nc4ccccc4)cc23)cc1 | 0.188 µM | 0.365 µM | 
11 | Oc1ccc(-c2cnc3[nH]nc(-c4ccccc4)c3c2)cc1 | 0.056 µM | 0.044 µM | 
12 | Brc1cnc2[nH]nc(-c3ccccc3)c2c1 | 2.04 µM |  | 
13 | COc1cccc(-c2n[nH]c3ncc(Br)cc23)c1 | > 5 µM |  | 
14 | O=[N+]([O-])c1cccc(-c2n[nH]c3ncc(Br)cc23)c1 | > 5 µM |  | 
15 | Oc1cccc(-c2cnc3[nH]nc(-c4cccc(O)c4)c3c2)c1 | 0.039 µM | 0.213 µM | 
16 | Brc1cnc2[nH]nc(-c3ccsc3)c2c1 | 0.736 µM |  | 
17 | COc1ncc(-c2n[nH]c3ncc(-c4ccc(OC)c(OC)c4)cc23)cn1 | 0.167 µM | 0.299 µM | 
18 | COc1ccc(-c2n[nH]c3ncc(Nc4cccc(O)c4)cc23)cc1 | 0.031 µM | 0.033 µM | 
19 | Brc1cnc2[nH]nc(-c3ccc4cc[nH]c4c3)c2c1 | 0.615 µM |  | 

Row | SMILES | IC50 [1] | IC50 [2] | also measured
20 | COc1cccc(-c2n[nH]c3ncc(Nc4cccc(OCc5ccccc5)c4)cc23)c1 | 3.68 µM | > 5 µM | 
21 | O=C(O)c1ccc(-c2n[nH]c3ncc(Br)cc23)cc1 | 1.05 µM |  | 
22 | NC(=O)Nc1ccc(-c2cnc3[nH]nc(-c4ccc(O)cc4)c3c2)cc1 | 0.01 µM |  | 
23 | CC(=O)Nc1cccc(-c2n[nH]c3ncc(-c4ccc(O)c(O)c4)cc23)c1 | 0.029 µM | 0.024 µM | 
24 | COc1ccc(-c2n[nH]c3ncc(-c4ccc(NC(N)=O)cc4)cc23)cc1 | 0.002 µM |  | 
25 | CC(=O)Nc1ccc(-c2n[nH]c3ncc(Br)cc23)cc1 | 0.568 µM | 1.11 µM | 
26 | COc1ncc(-c2n[nH]c3ncc(Br)cc23)cn1 | 0.141 µM |  | 
27 | Oc1ccc(-c2cnc3[nH]nc(-c4ccc(O)cc4)c3c2)cc1 | 0.006 µM | 0.005 µM | 
28 | Oc1ccc(-c2n[nH]c3ncc(-c4ccc(O)c(O)c4)cc23)cc1 |  |  | Activity (SW-620 [3]): Active; IC50 (COLO 205): 6.22 µM; Activity (SW-620 [4]): Active; IC50 (HCT-116 [5]): 1.57 µM; Activity (Colon cancer cell line): Active; IC50 (LoVo): 19.1 µM; Activity (SW-620 [6]): Active; Activity (SW480 [7]): Active; IC50 (RKO): 1.1 µM; IC50 (SW-620 [8]): 3.97 µM; Activity (DLD-1 [9]): Active; Activity (SW480 [10]): Active; IC50 (DLD-1 [11]): 2.45 µM; Activity (SW480 [12]): Active; IC50 (HT-29): 10.9 µM; IC50 (SW480 [13]): 4.13 µM; IC50 (LS174T): 37.5 µM; Activity (HCT-116 [14]): Active; IC50 (HCT-15): 20.1 µM
29 | COc1ccc(-c2n[nH]c3ncc(Nc4cccc(OCc5ccccc5)c4)cc23)cc1 | 0.309 µM | 0.309 µM | 
30 | Brc1cnc2[nH]nc(-c3cncnc3)c2c1 | 4.04 µM | 0.092 µM | 
31 | CC(=O)Nc1ccc(-c2cnc3[nH]nc(-c4ccc(O)cc4)c3c2)cc1 | 0.013 µM |  | 
32 | COc1ccc(-c2cnc3[nH]nc(-c4cccc(NC(C)=O)c4)c3c2)cc1OC | 0.287 µM | 0.632 µM | 
33 | COc1ccc(-c2n[nH]c3ncc(-c4ccc(OC)c(OC)c4)cc23)cc1 | 0.097 µM | 0.075 µM | 
34 | Nc1cccc(-c2n[nH]c3ncc(Br)cc23)c1 | 0.635 µM |  | 
35 | CS(=O)(=O)Nc1ccc(-c2cnc3[nH]nc(-c4ccc(O)cc4)c3c2)cc1 | 0.005 µM |  | 
36 | Brc1cnc2[nH]nc(-c3cnn(Cc4ccccc4)c3)c2c1 | 0.121 µM |  | 
37 | COc1cccc(-c2n[nH]c3ncc(Nc4cccc(O)c4)cc23)c1 | 0.191 µM | 0.95 µM | 
